Converted amounts (≈) assume the structure as drawn.
Experiments:
[1] = target: T1, Glutamate racemase (Helicobacter pylori J99, UniProt Q9ZLT0); test: Inhibition of Helicobacter pylori J99 glutamate racemase
T1 sequence (Q9ZLT0 whole entry): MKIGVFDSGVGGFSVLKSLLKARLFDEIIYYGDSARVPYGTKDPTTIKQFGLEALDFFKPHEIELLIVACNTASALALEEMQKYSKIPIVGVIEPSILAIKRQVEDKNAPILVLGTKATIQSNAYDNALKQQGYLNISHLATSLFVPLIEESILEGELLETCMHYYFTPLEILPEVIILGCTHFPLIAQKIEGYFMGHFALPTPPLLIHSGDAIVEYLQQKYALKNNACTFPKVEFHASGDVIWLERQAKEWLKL
In short: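 The racemase was expressed from the murI gene of H. pylori J99 chromosomal DNA. IC50 was taken as the mean of duplicate determinations, using a method cited from earlier work.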

[2] = tested on: Helicobacter pylori; test: Antibacterial activity against wild type Helicobacter pylori 055; assay type: functional
[3] = Intrinsic clearance in human liver microsomes at 2 uM assessed per mg of protein; assay type: ADME, Microsome; details: read-out: CLH
[4] = Intrinsic clearance in mouse liver microsomes at 2 uM assessed per mg of protein; assay type: ADME, Microsome; details: read-out: CLH
[5] = tested on: Helicobacter pylori; test: Antibacterial activity against AcrAB-TolC efflux pump-dificient Helicobacter pylori; assay type: functional
[6] = tested on: Helicobacter pylori; test: Ratio of MIC for wild type Helicobacter pylori 055 to MIC for AcrAB-TolC efflux pump-dificient Helicobacter pylori

Cc1nc(N)sc1-c1c2c(=O)n(C)c(=O)n(CC3CC3)c2nn1Cc1ccnc2ccc(Cl)cc12
IC50 [1]: 740 nM
MIC [2]: > 32 µg/mL
microsomal CLint at 2 µM [3]: < 14 µL/min/mg
microsomal CLint at 2 µM [4]: 61 µL/min/mg

Cn1cc(C#N)nc1-c1c2c(=O)n(C)c(=O)n(CC3CC3)c2nn1Cc1ccnc2ccc(Cl)cc12
IC50 [1]: 87 nM
MIC [2]: 4 µg/mL (≈ 7.98 µM)
MIC [5]: 2 µg/mL (≈ 3.99 µM)
microsomal CLint at 2 µM [3]: < 14 µL/min/mg
microsomal CLint at 2 µM [4]: 87 µL/min/mg

Cn1cc(C#N)cc1-c1c2c(=O)n(CC#CCN3CCOCC3)c(=O)n(CC3CC3)c2nn1Cc1ccnc2ccc(Cl)cc12
IC50 [1]: 51 nM
MIC [2]: 16 µg/mL (≈ 25.7 µM)
MIC [5]: 4 µg/mL (≈ 6.42 µM)
microsomal CLint at 2 µM [3]: > 100 µL/min/mg
microsomal CLint at 2 µM [4]: > 100 µL/min/mg

CC#CCn1c(=O)c2c(-c3cncn3C)n(Cc3ccnc4ccc(Cl)cc34)nc2n(CC2CC2)c1=O
IC50 [1]: 63 nM
MIC [2]: 8 µg/mL (≈ 15.6 µM)
MIC [5]: 2 µg/mL (≈ 3.89 µM)
microsomal CLint at 2 µM [3]: 47 µL/min/mg
microsomal CLint at 2 µM [4]: 44 µL/min/mg

Cn1cncc1-c1c2c(=O)n(CC3CC3)c(=O)n(CC3CC3)c2nn1Cc1ccnc2ccc(Cl)cc12
IC50 [1]: 69 nM
MIC [2]: 2 µg/mL (≈ 3.88 µM)
MIC [5]: 0.9 µg/mL (≈ 1.74 µM)
microsomal CLint at 2 µM [3]: < 14 µL/min/mg
microsomal CLint at 2 µM [4]: 44 µL/min/mg
Ratio [6]: <=2

Cn1cc(C#N)nc1-c1c2c(=O)n(CC3CC3)c(=O)n(CC3CC3)c2nn1Cc1ccnc2ccc(Cl)cc12
IC50 [1]: 150 nM
MIC [2]: 2 µg/mL (≈ 3.7 µM)
MIC [5]: 2 µg/mL (≈ 3.7 µM)
Ratio [6]: <=2

CC(C)Cn1c(=O)n(C)c(=O)c2c(-c3cncn3C)n(Cc3cccc4ccccc34)nc21
IC50 [1]: 120 nM
MIC [2]: 4 µg/mL (≈ 9.04 µM)

CC(=O)c1cc(-c2c3c(=O)n(C)c(=O)n(CC4CC4)c3nn2Cc2ccnc3ccc(Cl)cc23)n(C)c1
IC50 [1]: 39 nM
MIC [2]: 3 µg/mL (≈ 5.8 µM)
microsomal CLint at 2 µM [3]: 19 µL/min/mg
microsomal CLint at 2 µM [4]: 53 µL/min/mg

CC(C)n1c(=O)c2c(-c3cc(C#N)cn3C)n(Cc3ccnc4ccc(Cl)cc34)nc2n(CC2CC2)c1=O
IC50 [1]: 240 nM
MIC [2]: 4 µg/mL (≈ 7.58 µM)
MIC [5]: 8 µg/mL (≈ 15.2 µM)
microsomal CLint at 2 µM [3]: 26 µL/min/mg
microsomal CLint at 2 µM [4]: > 100 µL/min/mg
Ratio [6]: <=2

Cc1c[nH]nc1-c1c2c(=O)n(C)c(=O)n(CC3CC3)c2nn1Cc1ccnc2ccc(Cl)cc12
IC50 [1]: 220 nM
MIC [2]: 8 µg/mL (≈ 16.8 µM)
microsomal CLint at 2 µM [3]: 20 µL/min/mg
microsomal CLint at 2 µM [4]: > 100 µL/min/mg

Cn1cc(C#N)cc1-c1c2c(=O)n(CCO)c(=O)n(CC3CC3)c2nn1Cc1ccnc2ccc(Cl)cc12
IC50 [1]: 88 nM
MIC [2]: 64 µg/mL (≈ 121 µM)
MIC [5]: 16 µg/mL (≈ 30.2 µM)
microsomal CLint at 2 µM [3]: > 100 µL/min/mg
microsomal CLint at 2 µM [4]: > 100 µL/min/mg

CC(C)Cn1c(=O)n(C)c(=O)c2c(-c3cc(C#N)cn3C)n(Cc3ccnc4ccc(Cl)cc34)nc21
IC50 [1]: 86 nM
MIC [2]: 4 µg/mL (≈ 7.97 µM)
microsomal CLint at 2 µM [3]: 94 µL/min/mg
microsomal CLint at 2 µM [4]: > 100 µL/min/mg

Cn1cnnc1-c1c2c(=O)n(C)c(=O)n(CC3CC3)c2nn1Cc1ccnc2ccc(Cl)cc12
IC50 [1]: 230 nM
MIC [2]: 8 µg/mL (≈ 16.8 µM)
microsomal CLint at 2 µM [3]: < 14 µL/min/mg
microsomal CLint at 2 µM [4]: 64 µL/min/mg

Cn1cncc1-c1c2c(=O)n(CC#CCO)c(=O)n(CC3CC3)c2nn1Cc1ccnc2ccc(Cl)cc12
IC50 [1]: 54 nM
MIC [2]: 64 µg/mL (≈ 121 µM)
MIC [5]: 16 µg/mL (≈ 30.2 µM)
microsomal CLint at 2 µM [3]: > 100 µL/min/mg
microsomal CLint at 2 µM [4]: > 100 µL/min/mg

Cc1cc(C#N)oc1-c1c2c(=O)n(C)c(=O)n(CC3CC3)c2nn1Cc1ccnc2ccc(Cl)cc12
IC50 [1]: 60 nM
MIC [2]: 1 µg/mL (≈ 2 µM)
MIC [5]: 0.25 µg/mL (≈ 0.499 µM)
microsomal CLint at 2 µM [3]: 59 µL/min/mg
microsomal CLint at 2 µM [4]: > 100 µL/min/mg

CC(C)Cn1c(=O)n(C)c(=O)c2c(-c3cncn3C)n(Cc3ccnc4ccc(Cl)cc34)nc21
IC50 [1]: 170 nM
MIC [2]: 4 µg/mL (≈ 8.37 µM)
microsomal CLint at 2 µM [3]: 17 µL/min/mg
microsomal CLint at 2 µM [4]: > 100 µL/min/mg

Cc1sc(N)nc1-c1c2c(=O)n(C)c(=O)n(CC3CC3)c2nn1Cc1ccnc2ccc(Cl)cc12
IC50 [1]: 280 nM
MIC [2]: 8 µg/mL (≈ 15.7 µM)
microsomal CLint at 2 µM [3]: 34 µL/min/mg
microsomal CLint at 2 µM [4]: > 100 µL/min/mg

Cn1cc(C#N)cc1-c1c2c(=O)n(CCn3ccnn3)c(=O)n(CC3CC3)c2nn1Cc1ccnc2ccc(Cl)cc12
IC50 [1]: 670 nM
MIC [2]: 16 µg/mL (≈ 27.5 µM)
MIC [5]: 16 µg/mL (≈ 27.5 µM)
microsomal CLint at 2 µM [3]: > 100 µL/min/mg
microsomal CLint at 2 µM [4]: > 100 µL/min/mg

Cn1cc(C#N)cc1-c1c2c(=O)n(CC#CCn3cncn3)c(=O)n(CC3CC3)c2nn1Cc1ccnc2ccc(Cl)cc12
IC50 [1]: 13 nM
MIC [2]: 8 µg/mL (≈ 13.2 µM)
MIC [5]: 16 µg/mL (≈ 26.4 µM)
microsomal CLint at 2 µM [3]: > 100 µL/min/mg
microsomal CLint at 2 µM [4]: > 100 µL/min/mg

CCn1c(=O)c2c(-c3cncn3C)n(Cc3ccnc4ccc(Cl)cc34)nc2n(CC2CC2)c1=O
IC50 [1]: 72 nM
MIC [2]: 4 µg/mL (≈ 8.16 µM)
MIC [5]: 1 µg/mL (≈ 2.04 µM)
microsomal CLint at 2 µM [3]: < 14 µL/min/mg
microsomal CLint at 2 µM [4]: 15 µL/min/mg

Cn1cc(C#N)nc1-c1c2c(=O)n(C3CC3)c(=O)n(CC3CC3)c2nn1Cc1ccnc2ccc(Cl)cc12
IC50 [1]: 250 nM
MIC [2]: 8 µg/mL (≈ 15.2 µM)
MIC [5]: 4 µg/mL (≈ 7.59 µM)
microsomal CLint at 2 µM [3]: < 14 µL/min/mg
microsomal CLint at 2 µM [4]: < 14 µL/min/mg

Cn1cc(C#N)cc1-c1c2c(=O)n(CC#N)c(=O)n(CC3CC3)c2nn1Cc1ccnc2ccc(Cl)cc12
IC50 [1]: 55 nM
MIC [2]: 8 µg/mL (≈ 15.2 µM)
MIC [5]: 1 µg/mL (≈ 1.9 µM)
microsomal CLint at 2 µM [3]: < 14 µL/min/mg
microsomal CLint at 2 µM [4]: 96 µL/min/mg

Cn1cc(C#N)cc1-c1c2c(=O)n(CC#CCn3cccn3)c(=O)n(CC3CC3)c2nn1Cc1ccnc2ccc(Cl)cc12
IC50 [1]: 120 nM
MIC [2]: 8 µg/mL (≈ 13.2 µM)
MIC [5]: 4 µg/mL (≈ 6.62 µM)
microsomal CLint at 2 µM [3]: > 100 µL/min/mg
microsomal CLint at 2 µM [4]: > 100 µL/min/mg

Cn1cc(C#N)cc1-c1c2c(=O)n(CC#CCn3ccnc3)c(=O)n(CC3CC3)c2nn1Cc1ccnc2ccc(Cl)cc12
IC50 [1]: 260 nM
MIC [2]: 64 µg/mL (≈ 106 µM)
MIC [5]: 4 µg/mL (≈ 6.62 µM)
microsomal CLint at 2 µM [3]: 41 µL/min/mg
microsomal CLint at 2 µM [4]: > 100 µL/min/mg

Cc1nc[nH]c1-c1c2c(=O)n(C)c(=O)n(CC3CC3)c2nn1Cc1ccnc2ccc(Cl)cc12
IC50 [1]: 900 nM
MIC [2]: 32 µg/mL (≈ 67.2 µM)
microsomal CLint at 2 µM [3]: 92 µL/min/mg
microsomal CLint at 2 µM [4]: > 100 µL/min/mg

Cn1cc(C#N)cc1-c1c2c(=O)n(CCn3cccn3)c(=O)n(CC3CC3)c2nn1Cc1ccnc2ccc(Cl)cc12
IC50 [1]: 470 nM
MIC [2]: 32 µg/mL (≈ 55.2 µM)
MIC [5]: 32 µg/mL (≈ 55.2 µM)
microsomal CLint at 2 µM [3]: > 100 µL/min/mg
microsomal CLint at 2 µM [4]: > 100 µL/min/mg

Cn1cncc1-c1c2c(=O)n(C3CC3)c(=O)n(CC3CC3)c2nn1Cc1ccnc2ccc(Cl)cc12
IC50 [1]: 79 nM
MIC [2]: 8 µg/mL (≈ 15.9 µM)
MIC [5]: 2 µg/mL (≈ 3.98 µM)
microsomal CLint at 2 µM [3]: < 14 µL/min/mg
microsomal CLint at 2 µM [4]: 6 µL/min/mg

Cn1cncc1-c1c2c(=O)n(CC#CCN3CCOCC3)c(=O)n(CC3CC3)c2nn1Cc1ccnc2ccc(Cl)cc12
IC50 [1]: 170 nM
MIC [2]: 64 µg/mL (≈ 107 µM)
MIC [5]: 16 µg/mL (≈ 26.7 µM)
microsomal CLint at 2 µM [3]: > 100 µL/min/mg
microsomal CLint at 2 µM [4]: > 100 µL/min/mg

Cn1cc(C#N)cc1-c1c2c(=O)n(C3CC3)c(=O)n(CC3CC3)c2nn1Cc1ccnc2ccc(Cl)cc12
IC50 [1]: 80 nM
MIC [2]: 2 µg/mL (≈ 3.8 µM)
MIC [5]: 0.13 µg/mL (≈ 0.247 µM)
microsomal CLint at 2 µM [3]: 30 µL/min/mg
microsomal CLint at 2 µM [4]: 33 µL/min/mg

CC(C)Cn1c(=O)n(C)c(=O)c2c(-c3cccn3C)n(Cc3ccnc4ccc(Cl)cc34)nc21
IC50 [1]: 260 nM
MIC [2]: 18 µg/mL (≈ 37.7 µM)
microsomal CLint at 2 µM [3]: > 100 µL/min/mg
microsomal CLint at 2 µM [4]: > 100 µL/min/mg

Cn1ncnc1-c1c2c(=O)n(C)c(=O)n(CC3CC3)c2nn1Cc1ccnc2ccc(Cl)cc12
IC50 [1]: 810 nM
MIC [2]: 8 µg/mL (≈ 16.8 µM)
MIC [5]: 4 µg/mL (≈ 8.39 µM)
microsomal CLint at 2 µM [3]: 32 µL/min/mg
microsomal CLint at 2 µM [4]: < 14 µL/min/mg

Cn1cc(C#N)cc1-c1c2c(=O)n(CC#CCO)c(=O)n(CC3CC3)c2nn1Cc1ccnc2ccc(Cl)cc12
IC50 [1]: 57 nM
MIC [2]: 32 µg/mL (≈ 57.8 µM)
MIC [5]: 16 µg/mL (≈ 28.9 µM)
microsomal CLint at 2 µM [3]: > 100 µL/min/mg
microsomal CLint at 2 µM [4]: > 100 µL/min/mg
